What was measured:
[1] = Cytotoxicity against human TZM-bl cells at 500 uM; format: cell-based
[2] = system: Human immunodeficiency virus 1; assay: Antiviral activity against HIV1 CCR5-tropic strain YU2 infected in human 293T cells after 48 hrs by neutralization assay; format: functional, cell-based; conditions: Human immunodeficiency virus 1, isolate YU2, HEK-293T
Procedure, shortened: (§1)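 Env-pseudotyped virus made by transfecting 293T cells with SG3denv plus an HIV-1 env plasmid. Medium changed at 24 h, supernatant harvested at 48 h, 0.45 μm filtered, stored at −80 °C. Two-fold serial inhibitor dilutions mixed with virus, then TZM-bl cells added. Incubated at 37 °C, 5% CO₂, fresh medium at 24 h. Luciferase read after lysis at 48 h post-infection. Single round. Tested up to 400 μM.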

[3] = system: Human immunodeficiency virus 1; assay: Antiviral activity against HIV1 CXCR4-tropic strain HxB2 infected in human 293T cells after 48 hrs by neutralization assay; format: functional, organism-based; conditions: Human immunodeficiency virus 1, HxB2, HEK-293T; procedure, shortened: as §1
[4] = Therapeutic index, ratio of LC50 for human TZM-bl cells to IC50 for HIV1; format: cell-based; conditions: read-out: TI
[5] = system: Human immunodeficiency virus 1; assay: Antiviral activity against HIV1 JRCSF infected in human 293T cells after 48 hrs by neutralization assay; format: functional, cell-based; conditions: Human immunodeficiency virus 1, JRCSF ISOLATE, HEK-293T; procedure, shortened: as §1
293T [6] = assay: Inhibition of envelope gp120 in CCR5-tropic HIV1 YU2 infected in human 293T cells assessed as dose reduction index ratio at 1: 10 at 1:10 inhibitor to CCR5 Nt sulfated peptide (2 to 18) by single round neutralization assay; format: cell-based; conditions: Human immunodeficiency virus type 1 (isolate YU2)
Procedure, shortened: (§2)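 Single-round YU2 pseudovirus neutralization in TZM-bl cells with luciferase read-out. Virus treated with inhibitor alone, with sulfated CCR5 N-terminal peptide 2–18 alone, or with a constant-ratio mixture, two-fold serial dilutions starting near 30× the single-agent IC₅₀. The ratio approximates the ratio of single-agent IC₅₀s. Analysed by the Chou–Talalay method. DRI is IC₅₀ alone divided by IC₅₀ in combination. CI below 1, equal to 1 and above 1 mean synergy, additivity and antagonism.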

[7] = Binding affinity to HIV immobilized envelop gp120 at 80 to 350 uM by surface plasmon resonance analysis; parameters: species or system Human immunodeficiency virus
293T [8] = assay: Inhibition of envelope gp120 in CCR5-tropic HIV1 YU2 infected in human 293T cells assessed as combination index at 1: 10 at 1:10 inhibitor to CCR5 Nt sulfated peptide (2 to 18) by single round neutralization assay; format: cell-based; conditions: Human immunodeficiency virus type 1 (isolate YU2); procedure, shortened: as §2
[9] = Cytotoxicity against human TZM-bl cells at 200 to 500 uM; format: cell-based
[10] = system: Human immunodeficiency virus 1; assay: Antiviral activity against HIV1 NL4-3 infected in human 293T cells after 48 hrs by neutralization assay; format: functional, organism-based; conditions: Human immunodeficiency virus 1, NL4-3, HEK-293T; procedure, shortened: as §1
[11] = system: Human immunodeficiency virus 1; assay: Antiviral activity against HIV1 dual CXCR4/CCR5-tropic strain 89.6 infected in human 293T cells after 48 hrs by neutralization assay; format: functional, organism-based; conditions: Human immunodeficiency virus 1, 89.6, HEK-293T; procedure, shortened: as §1
[12] = Cytotoxicity against human TZM-bl cells; format: cell-based; conditions: read-out: LC50 (the source's name)
[13] = system: Human immunodeficiency virus 1; assay: Antiviral activity against HIV1 CCR5-tropic strain YU2 infected in human 293T cells at 500 uM after 48 hrs by neutralization assay; format: functional, cell-based, isolate YU2
[14] = system: Human immunodeficiency virus 1; assay: Antiviral activity against HIV1 JRCSF infected in human 293T cells after at 400 uM 48 hrs by neutralization assay; format: functional, cell-based, JRCSF ISOLATE; procedure, shortened: as §1
[15] = system: Human immunodeficiency virus 1; assay: Antiviral activity against HIV1 dual CXCR4/CCR5-tropic strain 89.6 infected in human 293T cells at 400 uM after 48 hrs by neutralization assay; format: functional, organism-based; procedure, shortened: as §1
[16] = system: Human immunodeficiency virus 1; assay: Antiviral activity against HIV1 CCR5-tropic strain YU2 infected in human 293T cells at 400 uM after 48 hrs by neutralization assay; format: functional, cell-based, isolate YU2; procedure, shortened: as §1
[17] = system: Human immunodeficiency virus 1; assay: Antiviral activity against HIV1 CXCR4-tropic strain HxB2 infected in human 293T cells at 400 uM after 48 hrs by neutralization assay; format: functional, organism-based; procedure, shortened: as §1

Row | Structure (SMILES) | IC50 [2] [µM] | IC50 [3] [µM] | IC50 [5] [µM] | IC50 [10] [µM] | IC50 [11] [µM] | other results
1 | COc1ccc(-c2csc(N3N=C(c4ccccc4)/C(=N/Nc4cc(S(=O)(=O)O)cc5cc(S(=O)(=O)O)cc(S(=O)(=O)O)c45)C3=O)n2)cc1 | 80.8 | 18.7 | 32.3 | – | – | Activity [1]: Non-toxic; selectivity ratio [4]: > 30
2 | CC1=NN(c2nc(-c3ccc(O)c(O)c3)cs2)C(=O)/C1=N/Nc1ccc(S(=O)(=O)O)cc1 | 512 | – | – | – | – | –
3 | COc1ccc(-c2csc(N3N=C(c4ccccc4)/C(=N/Nc4ccc5c(S(=O)(=O)O)cc(S(=O)(=O)O)cc5c4)C3=O)n2)cc1 | 24.7 | 7.5 | 10.2 | 5.8 | 3.2 | Ratio (293T [6]): 1.3; Kd [7]: 80 µM; CI (293T [8]): 2.3; Activity [9]: Toxic; selectivity ratio [4]: 10; CC50 [12]: 200 µM
4 | O=C1/C(=N\Nc2ccc3c(S(=O)(=O)O)cc(S(=O)(=O)O)cc3c2)C(c2ccccc2)=NN1c1nc(-c2ccc(OC(F)(F)F)cc2)cs1 | 52.8 | 14.2 | 29.8 | 10.7 | 14.8 | –
5 | CC1=NN(c2nc(-c3ccc(C)cc3)cs2)C(=O)/C1=N\Nc1ccc(S(=O)(=O)O)cc1 | 126 | – | – | – | – | –
6 | O=C1/C(=N\Nc2ccc3c(S(=O)(=O)O)cc(S(=O)(=O)O)cc3c2)C(c2ccccc2)=NN1c1nc(-c2nccs2)cs1 | 30.9 | 12 | 19.5 | 10.2 | 6.7 | –
7 | COc1ccc(-c2csc(N3N=C(C)/C(=N\Nc4ccc(CS(=O)(=O)O)cc4)C3=O)n2)cc1 | – | – | – | – | – | IC50 [13]: Not Active
8 | O=C1/C(=N\Nc2ccc(S(=O)(=O)O)cc2)C(c2ccccc2)=NN1c1nc(-c2ccccc2)cs1 | – | – | – | – | – | Activity [1]: Non-toxic
9 | COc1ccc(OC)c(-c2csc(N3N=C(c4ccccc4)/C(=N/Nc4ccc5c(S(=O)(=O)O)cc(S(=O)(=O)O)cc5c4)C3=O)n2)c1 | 30.7 | 2.5 | 9.9 | 3.6 | 2.9 | Activity [1]: Non-toxic; selectivity ratio [4]: 16
10 | COc1ccc(-c2csc(N3N=C(COc4ccccc4)/C(=N/Nc4ccc5c(S(=O)(=O)O)cc(S(=O)(=O)O)cc5c4)C3=O)n2)cc1 | 62.4 | 9.4 | 24.1 | 11.2 | 14.6 | –
11 | O=C1/C(=N\Nc2ccc3c(S(=O)(=O)O)cc(S(=O)(=O)O)cc3c2)C(c2ccccc2)=NN1c1nc(-c2ccccc2)cs1 | 43.7 | 3.6 | 30.7 | 7.1 | 8.4 | Kd [7]: 350 µM
12 | COc1ccc(-c2csc(N3N=C(C(F)(F)F)/C(=N/Nc4ccc5c(S(=O)(=O)O)cc(S(=O)(=O)O)cc5c4)C3=O)n2)cc1 | 298 | 80 | – | 104 | – | IC50 [14]: Not Active; IC50 [15]: Not Active
13 | CC1=NN(c2nc(-c3cccc(Cl)c3)cs2)C(=O)/C1=N/Nc1ccc(S(=O)(=O)O)cc1 | 432 | – | – | – | – | –
14 | COCC1=NN(c2nc(-c3ccc(OC)cc3)cs2)C(=O)/C1=N\Nc1ccc2c(S(=O)(=O)O)cc(S(=O)(=O)O)cc2c1 | 74.9 | 10.1 | 36.2 | 15.6 | 22.3 | –
15 | O=C1/C(=N\Nc2ccc3c(S(=O)(=O)O)cc(S(=O)(=O)O)cc3c2)C(c2ccccc2)=NN1c1nc(C(F)(F)F)cs1 | 27.9 | 6.8 | 5.8 | 6.3 | 2.4 | Activity [9]: Toxic; selectivity ratio [4]: 13; CC50 [12]: 370 µM
16 | CC1=NN(c2nc(-c3ccccc3)cs2)C(=O)/C1=N\Nc1ccc2c(S(=O)(=O)O)cc(S(=O)(=O)O)cc2c1 | 137 | 51.1 | 64.8 | 33.1 | 101 | –
17 | COc1ccc(-c2csc(N3N=C(C)/C(=N/Nc4ccc5c(S(=O)(=O)O)cc(S(=O)(=O)O)cc5c4)C3=O)n2)cc1 | 53.8 | 8.1 | 22.1 | 7 | 9.2 | Activity [1]: Non-toxic; selectivity ratio [4]: > 30
18 | CN(C)c1ccc(-c2csc(N3N=C(c4ccccc4)/C(=N/Nc4ccc5c(S(=O)(=O)O)cc(S(=O)(=O)O)cc5c4)C3=O)n2)cc1 | 23.8 | 1.1 | 8 | 2.9 | 3.8 | Ratio (293T [6]): 1.2; CI (293T [8]): 2.5; selectivity ratio [4]: 13; CC50 [12]: 330 µM
19 | CC1=NN(c2nc(-c3ccc(C(F)(F)F)cc3)cs2)C(=O)/C1=N\Nc1cc(S(=O)(=O)O)cc2cc(S(=O)(=O)O)cc(S(=O)(=O)O)c12 | 91.9 | 19.7 | 26.1 | – | – | –
20 | CC1=NN(c2nc(-c3ccc(OC(F)(F)F)cc3)cs2)C(=O)/C1=N/Nc1ccc(S(=O)(=O)O)cc1 | 400 | – | – | – | – | –
21 | COc1ccc(-c2csc(N3N=C(C)/C(=N/Nc4cc(S(=O)(=O)O)cc5cc(S(=O)(=O)O)cc(S(=O)(=O)O)c45)C3=O)n2)cc1 | 47.6 | 22.5 | 27 | – | – | –
22 | O=C1/C(=N\Nc2cc(S(=O)(=O)O)cc3cc(S(=O)(=O)O)cc(S(=O)(=O)O)c23)C(c2ccccc2)=NN1c1nc(-c2ccc(C(F)(F)F)cc2)cs1 | 80.6 | 28.9 | 30.8 | – | – | –
23 | CC1=NN(c2nc(-c3ccc(S(=O)(=O)O)cc3)cs2)C(=O)/C1=N/Nc1ccc(S(=O)(=O)O)cc1 | – | – | – | – | – | IC50 [13]: Not Active
24 | O=C1/C(=N\Nc2ccc3c(S(=O)(=O)O)cc(S(=O)(=O)O)cc3c2)C(c2ccccc2)=NN1c1nc(-c2ccc3c(c2)OCCO3)cs1 | 22.3 | 5.2 | 14.9 | 7.7 | 8.9 | Ratio (293T [6]): 1.2; CI (293T [8]): 1.9; selectivity ratio [4]: < 10; CC50 [12]: 70 µM
25 | CC1=NN(c2nc(-c3ccccc3)cs2)C(=O)/C1=N\Nc1cc(S(=O)(=O)O)cc2cc(S(=O)(=O)O)cc(S(=O)(=O)O)c12 | – | 36.8 | 47.6 | – | – | IC50 [16]: Not Active; Activity [9]: Toxic; selectivity ratio [4]: < 10; CC50 [12]: 200 µM
26 | O=C1/C(=N\Nc2cc(S(=O)(=O)O)cc3cc(S(=O)(=O)O)cc(S(=O)(=O)O)c23)C(c2ccccc2)=NN1c1nc(-c2ccccc2)cs1 | 148 | 29.3 | 35.5 | – | – | –
27 | CC1=NN(c2nc(-c3ccc(C(F)(F)F)cc3)cs2)C(=O)/C1=N/Nc1ccc(S(=O)(=O)O)cc1 | 139 | – | – | – | – | –
28 | CC1=NN(c2nc(C(F)(F)F)cs2)C(=O)/C1=N\Nc1ccc2c(S(=O)(=O)O)cc(S(=O)(=O)O)cc2c1 | – | – | 83.3 | 80.1 | 79.7 | IC50 [16]: Not Active; IC50 [17]: Not Active
29 | COc1ccc(OC)c(-c2csc(N3N=C(C)/C(=N\Nc4ccc(S(=O)(=O)O)cc4)C3=O)n2)c1 | 189 | – | – | – | – | –
